Experimental data: ChEMBL document CHEMBL1137008, “Cancer preventive agents 9. Betulinic acid derivatives as potent cancer chemopreventive agents” (Bioorg Med Chem Lett, 2009)

Assays:
[1] = Cytotoxicity against human Raji cells assessed as cell viability at 1000 molar ratio after 48 hrs by trypan blue staining method; format: cell-based; settings: read-out: Activity
Procedure, shortened: (§1)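 Raji cells (EBV genome-carrying, Burkitt's lymphoma) grown in RPMI-1640 with 10% FBS; incubated 48 h at 37 °C with 4 mM n-butyric acid, 32 pM TPA and test compound in DMSO at stated compound/TPA molar ratio; viability determined by Trypan blue staining.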

[2] = Cytotoxicity against human Raji cells assessed as cell viability at 500 molar ratio after 48 hrs by trypan blue staining method; format: cell-based; settings: read-out: Activity; procedure, shortened: as §1
[3] = Cytotoxicity against human Raji cells assessed as cell viability at 100 molar ratio after 48 hrs by trypan blue staining method; format: cell-based; settings: read-out: Activity; procedure, shortened: as §1
[4] = Cytotoxicity against human Raji cells assessed as cell viability at 10 molar ratio after 48 hrs by trypan blue staining method; format: cell-based; settings: read-out: Activity; procedure, shortened: as §1
Raji [5] = test: Inhibition of TPA-induced EBV-early antigen activation in human Raji cells assessed as EA induction at 1000 molar ratio after 48 hrs relative to TPA; format: cell-based; design: scale not given: the % may be the effect or the level left; settings: human gammaherpesvirus 4
Procedure, shortened: (§2)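 Raji cells (virus non-producer, spontaneous EA activation <0.1%) incubated 48 h at 37 °C with 4 mM n-butyric acid plus 32 pM TPA and compound in DMSO; smears stained by indirect immunofluorescence with NPC patient EBV-EA-positive serum, ≥500 cells counted; EA-positive cells expressed relative to butyrate+TPA control (100%); triplicates; IC50 as mol ratio to 32 pmol TPA.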

Raji [6] = test: Inhibition of TPA-induced EBV-early antigen activation in human Raji cells assessed as EA induction at 500 molar ratio after 48 hrs relative to TPA; format: cell-based; design: scale not given: the % may be the effect or the level left; settings: human gammaherpesvirus 4; procedure, shortened: as §2
Raji [7] = test: Inhibition of TPA-induced EBV-early antigen activation in human Raji cells assessed as EA induction at 100 molar ratio after 48 hrs relative to TPA; format: cell-based; design: scale not given: the % may be the effect or the level left; settings: human gammaherpesvirus 4; procedure, shortened: as §2
Raji [8] = test: Inhibition of TPA-induced EBV-early antigen activation in human Raji cells assessed as EA induction at 10 molar ratio after 48 hrs relative to TPA; format: cell-based; design: scale not given: the % may be the effect or the level left; settings: human gammaherpesvirus 4; procedure, shortened: as §2
[9] = Inhibition of TPA-induced EBV-early antigen activation in human Raji cells assessed as EA induction after 48 hrs relative to TPA; format: cell-based, human gammaherpesvirus 4; procedure, shortened: as §2

| SMILES | viability at 48 h, 1000 molar ratio [1] [%] | viability at 48 h, 500 molar ratio [2] [%] | viability at 48 h, 100 molar ratio [3] [%] | viability at 48 h, 10 molar ratio [4] [%] | Activity (Raji [5]) [%] | Activity (Raji [6]) [%] | Activity (Raji [7]) [%] | Activity (Raji [8]) [%] | IC50 [9] [molar ratio] |
| --- | --- | --- | --- | --- | --- | --- | --- | --- | --- |
| C=C(C)[C@@H]1CC[C@]2(C(=O)O)CC[C@]3(C)[C@H](CC[C@@H]4[C@@]5(C)CC[C@H](OC(=O)CCCCCCC/C=C\C/C=C\CCCCC)C(C)(C)[C@@H]5CC[C@]43C)[C@@H]12 | 60 | > 80 | > 80 | > 80 | 7.3 | 37.9 | 75.9 | 94.8 | 390 |
| C=C(C)[C@@H]1CC[C@]2(C(=O)O)CC[C@]3(C)[C@H](CC[C@@H]4[C@@]5(C)CC[C@H](OC(=O)CCC/C=C\C/C=C\C/C=C\C/C=C\C/C=C\CC)C(C)(C)[C@@H]5CC[C@]43C)[C@@H]12 | 60 | > 80 | > 80 | > 80 | 15.3 | 50.4 | 80.1 | 100 | 523 |
| C=C(C)[C@@H]1CC[C@]2(C(=O)O)CC[C@]3(C)[C@H](CC[C@@H]4[C@@]5(C)CC[C@H](OC(=O)C[C@@H](C)C(=O)O)C(C)(C)[C@@H]5CC[C@]43C)[C@@H]12 | 60 | > 80 | > 80 | > 80 | 0 | 31.8 | 71.2 | 94.7 | 309 |
| C=C(C)[C@@H]1CC[C@]2(C(=O)O)CC[C@]3(C)[C@H](CC[C@@H]4[C@@]5(C)[C@@H](C(=O)O)[C@H](O)C(C)(C)[C@@H]5CC[C@]43C)[C@@H]12 [CEANOTHIC ACID] | 60 | > 80 | > 80 | > 80 | 8.5 | 35.7 | 72.1 | 100 | 400 |
| C=C(C)[C@@H]1CC[C@]2(C(=O)O)CC[C@]3(C)[C@H](CC[C@@H]4[C@@]5(C)CC[C@H](OC(=O)CC/C=C\C/C=C\C/C=C\C/C=C\C/C=C\C/C=C\CC)C(C)(C)[C@@H]5CC[C@]43C)[C@@H]12 | 60 | > 80 | > 80 | > 80 | 17 | 53.8 | 83.2 | 100 | 546 |
| C=C(C)[C@@H]1CC[C@]2(C(=O)O)CC[C@]3(C)[C@H](CC[C@@H]4[C@@]5(C)CC[C@H](OC(=O)CC(C)(C)C(=O)O)C(C)(C)[C@@H]5CC[C@]43C)[C@@H]12 [BEVIRIMAT] | 60 | > 80 | > 80 | > 80 | 6.1 | 36.1 | 74.2 | – | 396 |
| C=C(C)[C@@H]1CC[C@]2(C(=O)O)CC[C@]3(C)[C@H](CC[C@@H]4[C@@]5(C)C[C@H](OC(=O)CC(C)(C)C(=O)O)C(C)(C)[C@@H]5CC[C@]43C)[C@@H]12 | 60 | > 80 | > 80 | > 80 | 5.7 | 35.6 | 73.1 | 95.3 | 352 |
| C=C(C)[C@@H]1CC[C@]2(C(=O)O)CC[C@]3(C)[C@H](CC[C@@H]4[C@@]5(C)C[C@H](O)C(C)(C)[C@@H]5CC[C@]43C)[C@@H]12 | 60 | > 80 | > 80 | > 80 | 14.2 | 39.2 | 79 | 100 | 475 |
| C=C(C)[C@@H]1CC[C@]2(C(=O)O)CC[C@]3(C)[C@H](CC[C@@H]4[C@@]5(C)CC[C@H](OC(=O)C=C(C)C)C(C)(C)[C@@H]5CC[C@]43C)[C@@H]12 | 70 | > 80 | > 80 | > 80 | 0 | 23.5 | 62.5 | 88.7 | 285 |
| C=C(C)[C@@H]1CC[C@]2(C(=O)O)CC[C@]3(C)[C@H](CC[C@@H]4[C@@]5(C)CC[C@H](OC(=O)CCC/C=C\C/C=C\C/C=C\C/C=C\CCCCC)C(C)(C)[C@@H]5CC[C@]43C)[C@@H]12 | 60 | > 80 | > 80 | > 80 | 12.3 | 46.1 | 79 | 100 | 482 |
| C=C(C)[C@@H]1CC[C@]2(C(=O)O)CC[C@]3(C)[C@H](CC[C@@H]4[C@@]5(C)[C@@H](C(=O)O)[C@H](OC(=O)CC(C)(C)C(=O)O)C(C)(C)[C@@H]5CC[C@]43C)[C@@H]12 | 60 | > 80 | > 80 | > 80 | 5.1 | 35 | 72 | 93.8 | 349 |
| C=C(C)[C@@H]1CC[C@]2(C(=O)O)CC[C@]3(C)[C@H](CC[C@@H]4[C@@]5(C)CC[C@H](OC(=O)/C=C/C=C/C)C(C)(C)[C@@H]5CC[C@]43C)[C@@H]12 | 70 | > 80 | > 80 | > 80 | 0 | 25.7 | 65.7 | 90.2 | 295 |
| COc1cc(/C=C/C(=O)CC(=O)/C=C/c2ccc(O)c(OC)c2)ccc1O [CURCUMIN] | 60 | > 80 | > 80 | > 80 | 0 | 22.8 | 81.7 | 100 | 341 |
| C=C(C)[C@@H]1CC[C@]2(C(=O)O)CC[C@]3(C)[C@H](CC[C@@H]4[C@@]5(C)CC[C@H](OC(=O)CCCCCCC/C=C\C/C=C\C/C=C\CC)C(C)(C)[C@@H]5CC[C@]43C)[C@@H]12 | 60 | > 80 | > 80 | > 80 | 10.9 | 43.3 | 77.8 | 97 | 445 |
